Like-named read-outs stand apart in the source and are kept apart here.
Assays:
[1] = test system: MiaPaCa-2 cells; assay: Annexin V FITC apoptosis, combination treatment; type: cell-based, human; details: MiaPaCa-2, combination with gemcitabine or oxaliplatin, 96 hrs
Procedure, shortened: (§1)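 Human PDAC cells plated at 50,000 per well in six-well plates. After 24 hrs, exposed for 96 hrs to test compound, gemcitabine, oxaliplatin, or test compound plus either drug. Cells trypsinized; equal numbers stained with Annexin V FITC and propidium iodide per kit protocol. Analysed by flow cytometry.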

[2] = target: PAK4-vimentin interaction (Homo sapiens, UniProt O96013); assay: Co-immunoprecipitation of PAK4 and vimentin; type: cell-based; details: vs control treatment
Procedure, shortened: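 Lysates (200 micro gram protein) from control or test-compound-treated cells were immunoprecipitated with PAK4 or vimentin antibodies. The immunoprecipitates were resolved on a 10% gel, western blotted and probed with anti-PAK4 or anti-vimentin antibodies, with loading and internal controls. Two independent experiments were run.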

[3] = test system: p-PAK4 and group I PAKs in DU-145 prostate cancer cell line; assay: PAK isoform phosphorylation in DU-145 cells; type: cell-based; details: sub-IC50 amount
[4] = test system: L3.6pl PDAC tumors; assay: L3.6pl subcutaneous xenograft; type: in vivo
Procedure, shortened: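 Four-week-old female ICR-SCID mice: 10 per group were trocared bilaterally s.c. with ~50 mg L3.6pl tumor fragments, then randomised. Treatment was diluent or test compound 140 mg/kg i.v., 5 times per week for 4 weeks. At day 21 the control arm got 140 mg/kg i.v. once daily, 5 days a week, for one more week. Tumor weight, body weight and side effects were tracked; excised tumors were H&E stained.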

[5] = test system: PARP cleavage in MiaPaCa-2 cells; assay: Western blot for PARP cleavage; type: cell-based, human; details: 72 hrs
Procedure, shortened: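 1×10^6 MiaPaCa-2 cells were grown overnight in 100 mm dishes to ~50% confluence. They were exposed to the indicated test compound concentrations for 72 hrs. Protein was extracted, separated by SDS-PAGE and western blotted with a PARP antibody, using β-actin as the loading control.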

[6] = test system: AsPC-1 tumors; assay: AsPC-1 subcutaneous xenograft; type: in vivo, ICR-SCID mice; details: KPT-9274 single agent, p < 0.05
[7] = test system: CD44+/CD133+/EpCAM+ MiaPaCa-2 CSC tumors; assay: MiaPaCa-2 CSC subcutaneous xenograft; type: in vivo, ICR-SCID mice
Procedure, shortened: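 CD44+/CD133+/EpCAM+ MiaPaCa-2 cells, isolated by FACS, were kept in serum-free sphere medium (1:1 DMEM/F-12K with B27 and N2). 1×10^6 cells were implanted subcutaneously on both flanks of 4-week-old female ICR-SCID mice. Growth was confirmed in one mouse after 2–3 weeks. Tumor-bearing mice were then randomized into 2 groups of 6: vehicle control or treatment.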

[8] = Tolerability in mice; type: in vivo; details: 200 mg/kg daily administered either intravenously or orally
[9] = test system: L3.6pl cells; assay: Annexin V FITC apoptosis, combination treatment; type: cell-based; details: combination with gemcitabine or oxaliplatin, 96 hrs
Procedure, shortened: as §1

[10] = test system: MiaPaCa-2 cells; assay: MTT isobologram synergy analysis; type: cell-based, human; details: MiaPaCa-2, KPT-9274 (60, 120 or 180 nM) with oxaliplatin (2, 4 or 8 μM), 72 hrs
Procedure, shortened: (§2)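 Cells at 5,000 per well in 96-well plates were treated after 24 hrs with test compound (60, 120 or 180 nM), a chemotherapy partner, or both for 72 hrs. The MTT read-out used 5 mg/mL reagent for 2 hrs, formazan dissolved in DMSO and absorbance at 595 nm. Mean absorbance went into isobologram analysis, and the combination index was calculated.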

[11] = test system: PAK4, p-PAK4, cyclin D1, p-PAK2 in MiaPaCa-2 cells; assay: Western blot of PAK4 and related signaling; type: cell-based, human
Procedure, shortened: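 MiaPaCa-2 cells (1×10^6 per 100 mm dish, ~50% confluent) were exposed to test compound for 72 hrs. Protein was extracted and western blotted, and blots were probed for p-PAK4 and p-PAK2 with β-actin as the loading control. Blots are representative of two independent experiments.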

[12] = test system: multi-drug transporters; assay: Multi-drug transporter substrate status; type: in vitro ADME; details: data not shown
[13] = test system: L3.6pl cells; assay: MTT isobologram synergy analysis; type: cell-based; details: 72 hrs
Procedure, shortened: as §2

[14] = test system: MiaPaCa-2 cells; assay: Clonogenic assay, combination treatment; type: cell-based, human; details: MiaPaCa-2, combination with gemcitabine or oxaliplatin
Procedure, shortened: (§3)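 Cells were seeded at 50,000 per well in six-well plates and allowed to attach for 24 hrs. They were then exposed for 72 hrs to test compound, gemcitabine, oxaliplatin or a combination. Afterwards, 1,000 cells per condition were re-seeded in 100 mm dishes and grown. Colonies were stained, counted and photographed.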

[15] = test system: L3.6pl cells; assay: Clonogenic assay, combination treatment; type: cell-based; details: combination with gemcitabine or oxaliplatin
Procedure, shortened: as §3

[16] = target: PAK4 (Homo sapiens, UniProt O96013); details: cited from earlier work
[17] = test system: multi-drug transporters; details: cited from earlier work
[18] = clinical trial NCT00932126; cited from earlier work
[19] = 140 mg/kg IV, 5 days per week, SCID mice

Chain of PAK4 (O96013 whole entry): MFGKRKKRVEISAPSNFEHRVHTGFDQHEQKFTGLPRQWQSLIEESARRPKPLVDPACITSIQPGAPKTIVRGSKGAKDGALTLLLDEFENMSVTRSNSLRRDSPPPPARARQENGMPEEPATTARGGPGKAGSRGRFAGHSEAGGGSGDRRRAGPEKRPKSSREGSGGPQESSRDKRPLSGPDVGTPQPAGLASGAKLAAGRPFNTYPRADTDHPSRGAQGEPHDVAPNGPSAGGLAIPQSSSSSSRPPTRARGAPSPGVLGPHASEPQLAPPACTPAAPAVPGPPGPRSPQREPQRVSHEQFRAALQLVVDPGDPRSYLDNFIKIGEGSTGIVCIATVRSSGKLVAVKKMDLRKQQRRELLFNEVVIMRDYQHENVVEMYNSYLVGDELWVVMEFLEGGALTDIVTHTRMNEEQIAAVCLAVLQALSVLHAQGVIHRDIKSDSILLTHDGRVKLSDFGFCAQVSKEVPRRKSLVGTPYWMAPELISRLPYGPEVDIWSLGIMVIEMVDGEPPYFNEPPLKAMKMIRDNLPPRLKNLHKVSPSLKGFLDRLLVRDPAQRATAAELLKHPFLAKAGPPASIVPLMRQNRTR
Chain of PAK4-vimentin interaction (O96013 whole entry): as above

SMILES: Nc1ccc(/C=C/C(=O)NCc2cc3cc(-c4ccc(C(=O)N5CCC(F)(F)CC5)cc4)cc(-c4ccc(F)cc4)c3o2)cn1 [KPT-9274]
- apoptosis, combination vs either single agent alone [1]: statistically significant enhancement in apoptosis
- PAK4-vimentin interaction (co-immunoprecipitation) [2]: disruption of PAK4-vimentin interaction
- p-PAK4 versus group I PAKs [3]: selective inhibition of p-PAK4 sparing other group I PAKs
- effect on large established tumors (control group, mean tumor 1500 mg) ([4]; 140 mg/kg IV per day from day 21, 3 doses): regress large established tumors
- anti-tumor activity on L3.6pl tumors [4, 19]: completely eliminated
- outward signs of toxicity, body weight loss [4, 19]: did not see any outward signs of toxicity, body weight loss
- PARP cleavage (western blot) [5]: significant PARP cleavage
- tumor growth, AsPC-1 xenograft [6]: statistically significant inhibition of tumor growth
- suppression of CSC tumors ([7]; 140 mg/kg once daily i.v.): almost complete suppression of CSC tumors
- tolerability in mice [8]: well tolerated
- apoptosis, combination vs either single agent alone [9]: statistically significant enhancement in apoptosis
- combination index (CI) [10]: < 1
- p-PAK2 level (western blot) [11]: without effecting
- p-PAK4 level (western blot) [11]: reduced
- substrate of the multi-drug transporters [12]: not a substrate of the multi-drug transporters
- combination index (CI) ([13]; KPT-9274 (60, 120 or 180 nM) with gemcitabine (10, 20 or 40 nM)): < 1
- combination index (CI) ([13]; KPT-9274 (60, 120 or 180 nM) with oxaliplatin (2, 4 or 8 μM)): < 1
- colony formation, combination vs single agents alone [14]: inhibition of colony formation
- colony formation, combination vs single agents alone [15]: inhibition of colony formation

SMILES: COc1nc(NCCc2c[nH]c3ccccc23)nc(Nc2ccc3[nH]ncc3c2)n1 [KY-04031]
- binding affinity towards PAK4 [16]: very low binding affinity

SMILES: Cc1nc(Nc2n[nH]c3c2CN(C(=O)N[C@H](CN(C)C)c2ccccc2)C3(C)C)c2sccc2n1 [PF-03758309]
- substrate of the multi-drug transporters [17]: substrate of the multi-drug transporters
- human bioavailability [18]: < 1%

SMILES: Nc1ccn([C@@H]2O[C@H](CO)[C@@H](O)C2(F)F)c(=O)n1 [gemcitabine, reference compound]
- response of CSC tumors ([7]; 50 mg/kg i.p.): do not respond

From publication PMC5221563 (Molecular cancer therapeutics, 2016)
